# Screening data from PubChem BioAssay.
# SENP6 inh = SENP6 protease inhibitors, primary screen, biochemical, luminescence, uHTS; Sentrin-specific protease 6 (Homo sapiens), Q9GZR1; Recombinant SENP6 catalytic domain, aminoluciferin luminescence; inhibition, % at 10 µM; actives 1.8% (n = 330,000);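 active = inhibition above about 50% at the single tested dose, limit read from the data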;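 note: plate controls were DMSO wells with enzyme for no effect and DMSO wells lacking enzyme for full effect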
# SENP1 inh = human SENP1 catalytic domain inhibitors, primary screen, biochemical, FRET, uHTS; Sentrin-specific protease 1 (Homo sapiens), Q9P0U3; recombinant SENP1 catalytic domain, CyPet-SUMO1-YPet FRET cleavage; inhibition, % at 10 µM; actives 0.21% (n = 360,000);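 active = inhibition at least 30% at 10 µM, raw YFP signal under a set limit, fluorescence ratio 0.5 to 1.5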;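 note: 0% = enzyme with DMSO and 100% = no enzyme wells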
#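 Material: hSENP1 catalytic domain, recombinant; medium: Tris pH 8 with BME, BSA, NP40 and catalase; compound: single concentration of 10 µM compound, 0.5% DMSO final; technique: FRET read of cyan and yellow fluorescence; timing: 50 min enzyme reaction, room temperature, light-protected; reagent: SFCypet-SUMO1-SFYpet substrate at 25 nM; control set: no-enzyme low, enzyme-DMSO high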
# SENP8 block-1 = human SENP8 protease inhibitors, primary screen, biochemical, fluorescence, Nedd8 protein substrate, uHTS; recombinant SENP8; inhibition, % at 20 µM; actives 0.64% (n = 360,000); AID 602440, 2012; in the data active = inhibition mostly above about 40%, no sharp cut-off; inactive = mostly below about 27%
# Platelet DG rel = inhibitors of platelet dense granule secretion, primary screen, cell-based, MLPCN, human platelets; human platelet-rich plasma, SFLLRN dense granule ATP release, luminescence; inhibition, %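 (compounds screened at 7.5 µM in platelet-rich plasma)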; actives 0.22% (n = 300,000);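 active = mean replicate score, as percent of positive control, at or above 50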
# SENP7 block = SENP7 protease inhibitors, primary screen, biochemical, luminescence, uHTS; Sentrin-specific protease 7 (Homo sapiens), Q9BQF6; recombinant SENP7, Z-RLRGG-aminoluciferin luminescence, 40 min; inhibition, % at 5 µM; actives 1.5% (n = 330,000); AID 434973, 2010;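 active = inhibition above about 50% at the single test dose, limit read from the data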;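 note: plate controls were DMSO with enzyme for no effect and no enzyme buffer wells for full effect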
# Target sequence (Q9BQF6 706-1050 limits assumed): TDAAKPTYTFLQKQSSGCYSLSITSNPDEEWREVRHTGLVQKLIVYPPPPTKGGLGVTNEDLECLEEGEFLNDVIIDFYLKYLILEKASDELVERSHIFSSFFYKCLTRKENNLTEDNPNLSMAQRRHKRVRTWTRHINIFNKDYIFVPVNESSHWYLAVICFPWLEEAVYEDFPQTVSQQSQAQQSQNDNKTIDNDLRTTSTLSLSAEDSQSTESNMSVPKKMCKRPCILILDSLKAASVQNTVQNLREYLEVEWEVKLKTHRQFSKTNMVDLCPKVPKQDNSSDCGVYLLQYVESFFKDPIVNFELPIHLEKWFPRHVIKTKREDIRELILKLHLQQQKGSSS
# SENP8 block-2 = SENP8 protease inhibitors, primary screen, biochemical, luminescence | AID 2540, 2010 | actives 1.2% (n = 330,000) | inhibition, % at 10 µM | purified SENP8, Z-RLRGG-aminoluciferin cleavage; in the data active = inhibition above about 50%
# SENP8 confirm = SENP8 protease inhibitors, retest, confirmation, biochemical, luminescence, single concentration; Recombinant SENP8, Z-RLRGG-aminoluciferin luminescence, 60 min; actives 40% (n = 6,200); AID 488912, 2010; shares compounds with SENP7 block; inhibition, % at 12.5 µM;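 active = mean inhibition across replicates above about 50%, limit read from the data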
# SENP6 confirm = SENP6 protease inhibitors, confirmation, biochemical, luminescence, single concentration. recombinant SENP6, Z-RLRGG-aminoluciferin luminescence. inhibition, % at 12.5 µM. shares compounds with SENP7 block. actives 58% (n = 6,200)
# SENP7 confirm = SENP7 protease inhibitors, retest, confirmation, biochemical, luminescence, single concentration; AID 488917, 2010; shares compounds with SENP7 block; actives 69% (n = 6,200); recombinant SENP7, Z-RLRGG-aminoluciferin luminescence, 40 min; inhibition, % at 12.5 µM
# Casp3 SENP sel = caspase-3 protease inhibitors, confirmation, selectivity assay for SENP inhibitor project, biochemical, single concentration. purified caspase-3, Z-DEVD-aminoluciferin luminescence, 60 min. shares compounds with SENP7 block. actives 60% (n = 6,200). AID 488918, 2010. inhibition, % at 12.5 µM;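 active = mean inhibition above about 50%, limit read from the data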;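 note: plate controls were enzyme with DMSO for no effect and wells without caspase-3 for full effect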
# Target sequence (P42574 28-227 limits assumed): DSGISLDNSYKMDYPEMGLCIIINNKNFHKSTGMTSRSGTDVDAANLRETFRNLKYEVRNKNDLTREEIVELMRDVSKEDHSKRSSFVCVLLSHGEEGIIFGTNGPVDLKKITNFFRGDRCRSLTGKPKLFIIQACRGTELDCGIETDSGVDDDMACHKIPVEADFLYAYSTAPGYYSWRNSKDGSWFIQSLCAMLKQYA
# Luc interf = counter-screen for SENP inhibitors: luminescence interference. Pre-incubated SENP8/Z-RLRGG-aminoluciferin, luciferase luminescence interference. inhibition, % at 12.5 µM. shares compounds with SENP7 block. actives 39% (n = 6,200);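 active = mean inhibition above about 50% when retested at one dose, limit read from the data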;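 note: plate controls were DMSO wells with completed reaction for no effect and substrate without enzyme for full effect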
# * hit, by the source's call; ? = inconclusive; . = not tested or not shown. Shown are actives, neighbours in structure and some others; about 2.6% of the full set was active somewhere.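 Rule for the calls, unless noted: active = mean inhibition above about 50% in the one-dose retest (limit read from the data); inactive = the rest.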
SMILES,SENP6 inh,SENP1 inh,SENP8 block-1,Platelet DG rel,SENP7 block,SENP8 block-2,SENP8 confirm,SENP6 confirm,SENP7 confirm,Casp3 SENP sel,Luc interf
COc1cc(C(=O)Nc2ccc3nc4n(c(=O)c3c2)CCCC4)ccc1Br,14,-1,14,5,2,6,.,.,.,.,.
O=C1c2ccc3c4c(ccc(c24)C(=O)N1NC(=O)C(F)(F)F)CC3,-14,0,-252,4,-14,4,.,.,.,.,.
CS(=O)(=O)Nc1cccc(C2=NN(C(=O)CCCC(=O)O)C(c3cccs3)C2)c1 (centres undefined),-3,0,15,-4,-6,-3,.,.,.,.,.
Cc1ccsc1C(=O)OCc1csc(-c2ccccc2)n1,96*,0,12,-7,99*,96*,96*,92*,47,94*,88*
CCC(=O)N[C@H]1CC[C@@H](CCn2cc(C3CC3)nn2)O[C@@H]1CO,.,1,28,.,.,.,.,.,.,.,.
O=C(OCc1ccccc1)N1CCC2CC1c1ccc(-c3cccc(F)c3)cc12 (centres undefined),.,-1,13,.,.,.,.,.,.,.,.
CCCN1CCN(C(=O)c2cc3c(s2)-c2ccccc2OC3)CC1,71*,-11,-424,18,56*,65*,80*,80*,92*,84*,79*
Nc1nnnn1/N=C/c1cccc(O)c1,7,2,15,3,-3,-13,.,.,.,.,.
Cc1csc2cc(-c3cccc([N+](=O)[O-])c3)c(-c3cccc([N+](=O)[O-])c3)c[n+]12,-23,1,25,-11,0,-13,.,.,.,.,.
Cc1ccc(NC(=O)c2cc3c(s2)CCCC3)cc1,11,-4,5,-6,-2,-10,.,.,.,.,.
O=C(/C=C/c1ccc(Br)cc1)NC(=O)c1ccccc1O,87*,-4,-32,0,64*,78*,-4,55*,79*,10,24
CC(C(=O)N(C)c1ccccc1)N1CCN(C(=O)c2ccccc2)CC1 (centres undefined),-34,0,8,-4,-5,-10,.,.,.,.,.
COc1cc(SC)ccc1C(=O)Nc1cccc(S(=O)(=O)NC2=NCCC2)c1,9,1,-15,.,-7,8,.,.,.,.,.
O=[N+]([O-])c1ccc(/C=N/Nc2ccccn2)cc1,-12,22,30,1,15,-18,.,.,.,.,.
Cc1cc(NC(=O)c2ccc(NC(=O)c3cccs3)cc2)no1,6,3,2,7,-4,2,.,.,.,.,.
Cc1ccc(C(=O)NNC(=S)Nc2cccc3ccccc23)s1,55*,2,-328,-47,44,28,-11,-13,-1,-2,16
Cc1ccc(NC(=O)CCc2c(C)nn(-c3ccc(N4CCCCC4)nn3)c2C)cc1F,56*,3,-42,5,31,38,61*,53*,77*,38,10
O=C(OCc1ccc(Cl)c(Cl)c1)c1cccnc1Cl,37,-1,12,-2,3,7,.,.,.,.,.
CCOc1ccc(N=Nc2c(=O)[nH]n3c(=O)cc(C)[nH]c23)cc1,96*,8,38,?,95*,92*,97*,98*,102*,98*,93*
O=C(COC(=O)c1ccc([N+](=O)[O-])s1)NCc1ccc(F)cc1,76*,3,30,-9,52*,67*,5,85*,42,26,-2
C/C(=N/NC(=O)c1ccccn1)c1ccco1,67*,2,3,40,2,63*,76*,67*,90*,92*,71*
CCc1cc2c(=O)c(-c3ccc4c(c3)OCCO4)coc2cc1OC(=O)c1ccco1,25,-5,-7,12,73*,1,-11,-5,0,18,5
CCCNC(=O)C1(C)CCN(C(=O)c2cc(F)cc(F)c2)C1 (centres undefined),.,4,8,.,.,.,.,.,.,.,.
CCCCN1C(=O)C(=Nc2cccc3cnccc23)c2ccccc21,87*,0,-398,?,81*,11,-10,-3,-7,-2,-7
COC(=O)c1ccc(-c2nc3ccccc3[nH]2)cc1,88*,3,-427,19,95*,85*,93*,93*,100*,96*,91*
SMILES,SENP6 inh,SENP1 inh,SENP8 block-1,Platelet DG rel,SENP7 block,SENP8 block-2,SENP8 confirm,SENP6 confirm,SENP7 confirm,Casp3 SENP sel,Luc interf
CCOC(=O)c1c(C)[nH]c(C(=O)OCC(=O)c2ccccc2)c1C,51*,1,-7,9,39,42,46,44,76*,35,17
S=c1[nH]nc(-c2c[nH]c3ccccc23)o1,-10,1,-298,1,4,6,.,.,.,.,.
Cc1ccc(C)c(S(=O)(=O)N2CCCOC2CNC(=O)C(=O)NCCc2ccccc2)c1 (centres undefined),-13,-1,13,-19,6,-9,.,.,.,.,.
N#CC(c1ccccc1)c1ccc2c(C(F)(F)F)cc(C(F)(F)F)nc2n1 (centres undefined),-3,-13,32,0,-7,-9,.,.,.,.,.
COc1ccc(N2CCN(C(=O)c3cn(CC4CCCCC4)nn3)CC2)cc1,-8,1,17,1,11,-5,.,.,.,.,.
Cc1cccc(-c2nnc(-c3ccccc3)o2)c1,88*,-1,5,1,86*,74*,4,86*,98*,82*,66*
CC(C)(C)c1ccc(C(=O)NCCOc2ccccc2)cc1,57*,0,5,2,54*,38,-5,36,80*,.,-1
Fc1ccc2nc(Nc3ccccc3)sc2c1,47,-1,7,18,72*,64*,81*,81*,95*,58*,82*
CCOc1ccc2nc(NC(=S)N(C)C)sc2c1,77*,0,14,9,57*,49,71*,69*,92*,58*,82*
